Screening results (PubChem BioAssay)
MrgX1 antagonist – antagonists of human MrgX1 receptor, primary screen, HEK293 cells, Fluo-4 calcium flux; 310,000 compounds, 1.3% hits; B-score at 10 µM; AID 588676, 2011; BAM8-22 antagonism; active compounds read low; Mas-related G-protein coupled receptor member X1 (Homo sapiens), Q96LB2;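 active means calcium-response B-score plate-corrected more than 3 library SD below zero, starting fluorescence within 5 deviations, no agonist response on first addition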;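 further: peak minus trough fluorescence over baseline after final BAM8-22 challenge near maximal dose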
Target sequence (Q96LB2 whole entry, looked up): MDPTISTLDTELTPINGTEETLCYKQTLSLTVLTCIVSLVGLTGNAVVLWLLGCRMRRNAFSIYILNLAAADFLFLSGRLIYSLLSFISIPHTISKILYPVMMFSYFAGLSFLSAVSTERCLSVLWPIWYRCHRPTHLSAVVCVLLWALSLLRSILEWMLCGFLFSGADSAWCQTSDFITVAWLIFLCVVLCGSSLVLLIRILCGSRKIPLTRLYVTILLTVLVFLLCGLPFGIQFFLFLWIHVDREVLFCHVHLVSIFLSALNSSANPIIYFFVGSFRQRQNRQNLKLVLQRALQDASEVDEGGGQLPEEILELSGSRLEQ
MrgX1 agonist – agonists of human MrgX1 receptor, primary screen, HEK293 cells, Fluo-4 calcium flux; Fluo-4 calcium fluorescence, agonist mode; active compounds read high; B-score at 10 µM; 310,000 compounds, 0.44% hits; AID 588627, 2011;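 active means calcium response B-score plate-corrected fluorescence ratio at least 3 library SD, with starting fluorescence B-score inside 5 SD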
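Test system: HEK293 cells stably expressing human MrgX1 receptor; Input: fifteen thousand cells per well; Dosing: compound delivered in addition one of three; Schedule: overnight seeding, then 1 h dark dye loading; Technique: Fluo-4 NW calcium fluorescence; Measure: B-scored fluorescence response ratio; Controls: positive and negative controls per plate.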
MrgX1 PAM – positive allosteric modulators of MrgX1, primary screen, HEK293 cells, Fluo-4 calcium flux | FDSS; active compounds read high | Mas-related G-protein coupled receptor member X1 (Homo sapiens), Q96LB2 | B-score at 10 µM | 310,000 compounds, 0.63% hits;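 active means plate-corrected calcium response at least 3 library SD above typical, normal starting fluorescence, not activating the receptor alone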;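 further: compound read alongside a low EC10 to EC30 dose of BAM8-22 agonist; peak minus trough fluorescence over baseline measured at the second addition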
RGS4 block – RGS4 inhibitors, primary screen, cell-based, HEK293 M3R inducible RGS4, calcium flux. 310,000 compounds, 0.45% hits. B-score at 10 µM. Fluo-4 calcium flux; active compounds read high; triggered by carbachol at its EC20. Regulator of G-protein signaling 4 (Homo sapiens), P49798;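 active means B-score, a plate-corrected calcium signal, over three deviations above library mean, with baseline fluorescence within five deviations of library mean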;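 further: RGS4 expression induced by doxycycline in cells with stable M3 receptor; B-score is computed from the integrated fluorescence ratio over baseline after carbachol; higher B-score means a larger calcium signal and so more RGS4 inhibition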
Target sequence (P49798 whole entry, looked up): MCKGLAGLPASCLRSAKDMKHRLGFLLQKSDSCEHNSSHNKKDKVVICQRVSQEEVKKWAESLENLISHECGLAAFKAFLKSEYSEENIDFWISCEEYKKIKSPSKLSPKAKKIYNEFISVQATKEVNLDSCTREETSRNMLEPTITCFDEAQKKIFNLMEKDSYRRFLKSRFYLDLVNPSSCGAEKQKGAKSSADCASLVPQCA
RGS4 act – RGS4 potentiators or activators, primary screen, cell-based, HEK293 M3R inducible RGS4, calcium flux | carbachol calcium flux Fluo4; active compounds read low | B-score at 10 µM | 310,000 compounds, 0.92% hits;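 active means B-score of the integrated calcium signal more than 4 SD below the library mean, with starting fluorescence not abnormally high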;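 further: negative B-score means reduced calcium response which marks RGS4 activation or potentiation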
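System – HEK293 FlpIn-TREx cells, stable M3R, doxycycline-inducible RGS4 · Reagent – ECmax carbachol challenge · Times – compound preincubation 20 min at room temperature before agonist · Technique – Fluo4 fluorescence kinetic imaging of calcium · Measure – B score of integrated Fluo4 ratio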
Large screens that a line does not name were inactive; ! = a repeat was not active. An excerpt weighted towards active compounds, which were near 3.5% of everything screened.

CN1/C(=C\C(=S)NC(=O)c2cccc(Br)c2)C(C)(C)c2ccccc21	none
COc1ccc(N(C)C(=O)c2ccc3c(Cl)c4c(nc3c2)CCCC4)c(OC)c1	RGS4 act -7.1
CCc1ccccc1S(=O)(=O)Cc1ccc(C(=O)N2CCN(c3ccccc3OC)CC2)o1	RGS4 act -7.7
O=C(c1ccc(Cl)c(Cl)c1)N1CCN(c2ccccn2)CC1	none
CCOc1ccccc1NC(=S)NC(=O)CCCOc1ccc(Cl)cc1Cl	RGS4 act -7.3
Cc1ccc(/C=C/C(=O)Nc2cccnc2)o1	MrgX1 antagonist -7.1
CCOC(=O)c1cc2c(=O)n3cccc(C)c3nc2n(Cc2ccco2)c1=NC(=O)c1ccccc1	RGS4 act -7.2
CCNC(=O)/C(C#N)=C/c1c(N2CCN(c3cccc(Cl)c3)CC2)nc2c(C)cccn2c1=O	RGS4 act -11
Cc1ccc(-n2c(O)c(/C=N/n3cnnc3)c3ccccc3c2=O)cc1	MrgX1 PAM 9.35!
O=[N+]([O-])c1ccc(-c2n(-c3ccccn3)c3ccccc3[n+]2-c2ccccn2)cc1	none
O=C1/C(=C\c2ccncc2)CCc2ccccc21	none
O=C(N1CCN(c2ccccn2)CC1)N1c2ccccc2Sc2ccccc21	RGS4 act -7.4
C=C1SC(=Nc2c(C)cccc2Cl)N(C(=O)c2sc3ccccc3c2Cl)C12CCCCC2	MrgX1 antagonist -5.1
CN(C)CCN(C(=O)c1ccc(S(=O)(=O)N(C)c2ccccc2)cc1)c1nc2cc3c(cc2s1)OCCO3	RGS4 act -7.8
CC(=O)N1c2ccccc2C2(C)C(C1(C)C)C2(Cl)Cl (configuration not stated)	none
Cc1cccc(NC(=O)C(CCC(N)=O)NC(=O)OCc2ccccc2)c1 (configuration not stated)	none
COCc1cc(Sc2c(Cl)cccc2Cl)nc(-c2ccccc2)n1	MrgX1 PAM 9.3
Cc1cc(N2CCN(C)CC2)nc2ccc(NC(=O)c3ccc(Br)o3)cc12	none
CS(=O)(=O)C1=NSC2=NC(=O)/C(=C\c3ccc(OC(=O)c4ccco4)c(Br)c3)C(=N)N21	MrgX1 PAM 17
CSc1ccc(/C=C2/C(=N)N3N=C(CC(=O)N4CCCC4)SC3=NC2=O)cc1	MrgX1 agonist 31
CCOc1ccc(CCNC(=O)c2nnc(CS(=O)(=O)c3ccccc3)o2)cc1OCC	none
CC(C)NC(=O)NC(=O)COC(=O)c1c2c(nc3ccccc13)CCC2	RGS4 act -7.05
COC(=O)c1cc(CN2CCN(c3ccccc3)CC2)ccc1O	none
CC(C)N1CCN(Cc2ccc(OCc3ccccc3)cc2)CC1CCO (configuration not stated)	RGS4 act -7
COc1ccc(C(=O)N2CCN(c3ccccc3OC)CC2)cc1	none
CCCCCCN(C(=O)CCCCCN1C(=O)NC(c2ccc(-c3ccccc3)cc2)C(C(=O)OCc2ccccc2)=C1C)C(C)C(=O)NCCCC (configuration not stated)	MrgX1 antagonist -4.6
Cn1cc([N+](=O)[O-])c(C(=O)NC2CCCCCCC2)n1	none
O=C(N/N=C/c1ccccn1)c1[nH]c2ccc([N+](=O)[O-])cc2c1-c1ccccc1	MrgX1 antagonist -5.1
O=C(Nc1ccc2nc3ccccc3nc2c1)c1ccccc1	none
O=C1C2C3C=CC(CO)(O3)C2C(=O)N1c1ccccc1-c1ccccc1 (configuration not stated)	MrgX1 agonist 34 (no result: RGS4 block, RGS4 act)
COc1cc(/C=C2\C(=N)N3N=CSC3=NC2=O)ccc1OS(=O)(=O)c1ccccc1[N+](=O)[O-]	MrgX1 agonist 38.7
O=S(=O)(NC1CCSc2ccccc21)c1ccc(Cl)nc1 (configuration not stated)	none
C[C@@H](NC(=O)c1cc2c([nH]c3ccccc32)c(-c2ccccc2)n1)C(=O)O	none
COc1cc(OC)cc(C(=O)N/N=C\c2ccoc2)c1	none
COc1ccccc1NC1=C(Cl)C(=O)N(C2CCCCC2)C1=O	MrgX1 PAM 7.6
COC(=O)c1ccccc1N(C)S(C)(=O)=O	none
Cn1nnc(NC(=S)NC(=O)c2cccc3c(Cl)cccc23)n1	none
CC(C)(C)NC(=O)[C@@H]1C[C@@H]2CCCC[C@@H]2CN1C[C@@H](O)[C@H](Cc1ccccc1)NC(=O)[C@H](CC(N)=O)NC(=O)c1ccc2ccccc2n1	MrgX1 antagonist -6!
C=CCc1c(C)nc(N2CCSCC2)[nH]c1=O	none
COc1ccc(S(=O)(=O)N2CCN(C(=O)c3ccc([N+](=O)[O-])o3)CC2)cc1	none
C#CC1CCCCC1NC(=O)Nc1cnccc1C(F)(F)F (configuration not stated)	none
CCCCNc1c(-c2ccc(OC)c(SC3CCCCC3)c2)nc2cnccn12	RGS4 act -10
CN(CCCN1CCCCC1)C(=O)c1cc(COc2ccc(F)cc2F)on1	MrgX1 antagonist -7.3
CCCCc1nn2c(N)c(/C=C3\C=Nc4ccccc43)c(=O)nc2s1	none
CCc1ccc(OCC(=O)NNC(=S)NC(=O)C2CC2)c(Br)c1	none
COc1ccc(/C=C2/SC(=S)N(CCC(=O)O)C2=O)cc1	MrgX1 agonist 31
CCN1c2ccccc2NC2C1C(C(C)=O)C(=O)N2c1ccc(Cl)cc1 (configuration not stated)	MrgX1 antagonist -5.1
CCOC(=O)/C(C#N)=C(C)/C=C1\Sc2ccccc2N1CC	MrgX1 antagonist -5.4
C=CCOC(=O)C1=C(C)NC(SCC(N)=O)=C(C#N)C1c1ccc(C)cc1 (configuration not stated)	none
CCN(CC)CCN(C)C(=O)CCc1nnc(-c2ccc(C)s2)o1	MrgX1 antagonist -6.6
CCCCn1c(=O)nc2n(-c3ccccc3)c3ccccc3cc-2c1=O	RGS4 act -9.7
CCOC(=O)c1ccccc1OCc1cc(/C=N/NC(=O)c2cccnc2)ccc1OC	RGS4 act -7.9
C/C(=N\OC(=O)c1ccc(F)cc1)c1ccc(F)c(F)c1	none
COc1cccc(OC(=O)c2cc3ccccc3oc2=O)c1	MrgX1 antagonist -5.04
CC(CN(C)C)CN1c2ccccc2CCc2ccccc21 (configuration not stated)	MrgX1 antagonist -4.9
COc1ccc(C)cc1NC(=S)NNC(=O)c1c(Br)cnn1C	none
COC(=O)[C@H](Cc1ccccc1)NC(=O)c1ccc2ccccc2n1	none
CC1(C)CC(=O)C2=C(C1)OC(N)=C(C#N)C21C(=O)N(Cc2ccccc2Cl)c2ccccc21 (configuration not stated)	MrgX1 PAM 8.7
Oc1ccc(N2CCN(Cc3cc4c(cc3Br)OCCO4)CC2)cc1	none
